# Data: ChEMBL document CHEMBL4613248, “Twelfth-Position Deuteration of Nevirapine Reduces 12-Hydroxy-Nevirapine Formation and Nevirapine-Induced Hepatocyte Death” (J Med Chem, 2020)
# Columns and labels:
# [1] = test system: Hepatocyte; test: Induction of change in Rps27l protein expression in C57BL/6J mouse primary hepatocytes at 400 uM incubated for 8 hrs by relative-quantitation label-free proteomics analysis relative to NVP; format: cell-based
# In short: (§1)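 Fresh primary hepatocytes from male C57BL/6J mice aged 8–13 weeks, adhered overnight, then given fresh medium containing compound (400 μM), NVP (400 μM) or vehicle (0.2% DMSO) for 8 h. Lysate reduced (DTT) and alkylated (iodoacetamide), acetone-precipitated and digested with trypsin. Label-free Top10 nanoLC-MS with precursor ion area quantitation; unpaired t test P values, Cohen's d effect size.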
# [2] = test system: Hepatocyte; test: Induction of change in Tf protein expression in C57BL/6J mouse primary hepatocytes at 400 uM incubated for 8 hrs by relative-quantitation label-free proteomics analysis relative to NVP; format: cell-based; in short: as §1
# [3] = test system: Hepatocyte; test: Induction of change in TMED9 protein expression in human primary hepatocytes at 10 uM incubated for 48 hrs by relative-quantitation label-free proteomics analysis relative to NVP; format: cell-based
# In short: as §1, with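 “Cryoplateable pooled human” for “Fresh primary”, “(10 mixed-sex donors per pool; three pools),” for “from male C57BL/6J mice aged 8–13 weeks,”, “(10” for “(400”, “(0.1%” for “(0.2%”, “48” for “8”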
# [4] = test system: Hepatocyte; test: Induction of change in Actb protein expression in C57BL/6J mouse primary hepatocytes at 400 uM incubated for 8 hrs by relative-quantitation label-free proteomics analysis relative to NVP; format: cell-based; in short: as §1
# [5] = test system: Cytochrome P450; test: Drug metabolism in human primary hepatocytes assessed as Cytochrome P450-mediated formation of 2-OHNVP at 10 uM incubated for 24 to 48 hrs by uHPLC-MS analysis; format: ADME, cell-based
# In short: (§2)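 Cryoplateable pooled human hepatocytes (10 mixed-sex donors per pool, three lots), adhered overnight, then 10 μM substrate or vehicle (0.1% DMSO) for 24 or 48 h in InVitroGRO CP medium. Medium extracted with 50% acetonitrile, dried, reconstituted in methanol; uHPLC-Orbitrap MS/MS for monooxygenated metabolites, high-resolution MS for O-glucuronide.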
# [6] = test system: Hepatocyte; test: Induction of change in KlAA2013 protein expression in human primary hepatocytes at 10 uM incubated for 48 hrs by relative-quantitation label-free proteomics analysis relative to NVP; format: cell-based
# In short: as §1, with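 “Cryoplateable pooled human” for “Fresh primary”, “(10 mixed-sex donors per pool; three pools),” for “from male C57BL/6J mice aged 8–13 weeks,”, “(10” for “(400”, “(0.1%” for “(0.2%”, “48” for “8”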
# [7] = test system: Hepatocyte; test: Induction of change in Mrpl1 protein expression in C57BL/6J mouse primary hepatocytes at 400 uM incubated for 8 hrs by relative-quantitation label-free proteomics analysis relative to NVP; format: cell-based; in short: as §1
# [8] = biological target: T1, Cytochrome P450 2B6 (Homo sapiens, UniProt P20813); test: Drug metabolism assessed as human CYP2B6-mediated formation of 12-OHNVP at 10 uM pre-incubated for 30 mins followed by addition of NADPH regenerating reagents by uHPLC-MS analysis; format: ADME; settings: recombinant enzyme
# T1 sequence (P20813 whole entry): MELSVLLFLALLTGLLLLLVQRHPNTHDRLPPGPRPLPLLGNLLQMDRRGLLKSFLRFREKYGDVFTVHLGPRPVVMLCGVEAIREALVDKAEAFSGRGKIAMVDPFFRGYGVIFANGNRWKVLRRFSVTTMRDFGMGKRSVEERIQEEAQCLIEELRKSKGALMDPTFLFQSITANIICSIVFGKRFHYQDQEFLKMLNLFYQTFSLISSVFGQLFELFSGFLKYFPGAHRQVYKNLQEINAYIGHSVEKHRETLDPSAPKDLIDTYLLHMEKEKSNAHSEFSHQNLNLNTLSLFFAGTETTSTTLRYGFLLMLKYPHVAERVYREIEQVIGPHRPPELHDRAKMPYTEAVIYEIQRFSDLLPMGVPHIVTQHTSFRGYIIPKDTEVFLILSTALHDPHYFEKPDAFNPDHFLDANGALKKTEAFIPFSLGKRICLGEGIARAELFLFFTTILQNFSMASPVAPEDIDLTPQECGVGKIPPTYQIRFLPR
# In short: (§3)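 Insect-cell microsomes with single cDNA-expressed human P450 (100 nM) in 0.1 M potassium phosphate; 10 μM substrate prewarmed 5 min at 37 °C with NADPH-regenerating system, reaction started by adding microsomes; 30 min at 37 °C, 0.1% DMSO. Stopped, dried, reconstituted in methanol; triple-quadrupole SRM (12-OH 283.1→223.0, 2-OH 283.1→160.9, 3-OH 283.1→241.9), peak height; three replicates, mean ± SD.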
# [9] = test system: Hepatocyte; test: Induction of change in TM9SF1 protein expression in human primary hepatocytes at 10 uM incubated for 48 hrs by relative-quantitation label-free proteomics analysis relative to NVP; format: cell-based
# In short: as §1, with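 “Cryoplateable pooled human” for “Fresh primary”, “(10 mixed-sex donors per pool; three pools),” for “from male C57BL/6J mice aged 8–13 weeks,”, “(10” for “(400”, “(0.1%” for “(0.2%”, “48” for “8”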
# [10] = test system: Hepatocyte; test: Induction of change in DERA protein expression in human primary hepatocytes at 10 uM incubated for 48 hrs by relative-quantitation label-free proteomics analysis relative to NVP; format: cell-based
# In short: as §1, with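 “Cryoplateable pooled human” for “Fresh primary”, “(10 mixed-sex donors per pool; three pools),” for “from male C57BL/6J mice aged 8–13 weeks,”, “(10” for “(400”, “(0.1%” for “(0.2%”, “48” for “8”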
# [11] = test system: Cytochrome P450; test: Drug metabolism in human primary hepatocytes assessed as Cytochrome P450-mediated formation of 3-OHNVP at 10 uM incubated for 24 to 48 hrs by uHPLC-MS analysis; format: ADME, cell-based; in short: as §2
# [12] = Drug metabolism in human primary hepatocytes assessed as O-GlucNVP metabolite formation at 10 uM incubated for 24 hrs by uHPLC-MS analysis; format: ADME, cell-based, Hepatocyte; in short: as §2
# [13] = test system: Hepatocyte; test: Induction of change in Rps27a protein expression in C57BL/6J mouse primary hepatocytes at 400 uM incubated for 8 hrs by relative-quantitation label-free proteomics analysis relative to NVP; format: cell-based; in short: as §1
# [14] = biological target: T1, Cytochrome P450 2B6; test: Drug metabolism assessed as human CYP2B6-mediated formation of 3-OHNVP at 10 uM pre-incubated for 30 mins followed by addition of NADPH regenerating reagents by uHPLC-MS analysis; format: ADME; settings: recombinant enzyme; in short: as §3
# [15] = test system: Hepatocyte; test: Induction of change in Manf protein expression in C57BL/6J mouse primary hepatocytes at 400 uM incubated for 8 hrs by relative-quantitation label-free proteomics analysis relative to NVP; format: cell-based; in short: as §1
# [16] = test system: Hepatocyte; test: Induction of change in FUBP3 protein expression in human primary hepatocytes at 10 uM incubated for 48 hrs by relative-quantitation label-free proteomics analysis relative to NVP; format: cell-based
# In short: as §1, with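 “Cryoplateable pooled human” for “Fresh primary”, “(10 mixed-sex donors per pool; three pools),” for “from male C57BL/6J mice aged 8–13 weeks,”, “(10” for “(400”, “(0.1%” for “(0.2%”, “48” for “8”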
smiles,measurement,setting,value
[2H]C([2H])([2H])c1ccnc2c1NC(=O)c1cccnc1N2C1CC1,fold change (FC),[1],-5.67
same,fold change (FC),[2],-1.52
same,fold change (FC),[3],-1.93
same,fold change (FC),[4],1.05
same,Drug metabolism,[5],Metabolite_Detected
same,fold change (FC),[6],1.36
same,fold change (FC),[7],-1.87
same,Drug metabolism,[8],Metabolite_Detected
same,fold change (FC),[9],-1.86
same,fold change (FC),[10],-1.63
same,Drug metabolism,[11],Metabolite_Detected
same,Drug metabolism,[12],Metabolite_Detected
same,fold change (FC),[13],3.03
same,Drug metabolism,[14],Metabolite_Detected
same,fold change (FC),[15],1.3
same,fold change (FC),[16],-1.47
